ChEMBL document CHEMBL1687852, “Steroids with aromatic A-rings from the Hainan soft coral Dendronephthya studeri Ridley” (J Nat Prod, 2011)
Activity calls are given as the source filed them. No cut-off for these calls is given here.

Assays:
Format in all cases: functional, cell-based
[1] = tested on: Bel-7402; test: Cytotoxicity against human Bel7402 at 20 ug/ml by MTT assay
In short: (§1)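 Growth of the tumour cell lines was tested with compound at concentrations up to 20 μg/mL. The lines were human lung adenocarcinoma A549, BEL-7402, human promyelocytic leukaemia HL-60 and murine lymphocytic leukaemia P388.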

[2] = tested on: P388; test: Cytotoxicity against mouse P388 at 20 ug/ml by MTT assay; in short: as §1
[3] = tested on: HL-60; test: Cytotoxicity against human HL60 at 20 ug/ml by MTT assay; in short: as §1
[4] = tested on: A549; test: Cytotoxicity against human A549 at 20 ug/ml by SRB assay; in short: as §1
[5] = tested on: Bel-7402; test: Cytotoxicity against human Bel7402 by MTT assay

Compound	Activity [1]	Activity [2]	Activity [3]	Activity [4]	Activity [5]
CC(C)CCC[C@@H](C)[C@H]1CC[C@H]2[C@@H]3CCc4cc(O)ccc4[C@H]3CC[C@]12C	inactive	inactive	inactive	inactive	
CC1CC1/C=C/[C@@H](C)[C@H]1CC[C@H]2[C@@H]3CCc4cc(O)ccc4[C@H]3CC[C@]12C (stereo partly specified)	inactive	inactive	inactive	inactive	
COC(=O)[C@H](CCCC(C)C)[C@H]1CC[C@H]2[C@@H]3CC[C@H]4CC(=O)C=C[C@]4(C)[C@H]3CC[C@]12C					Active
CC(C)/C=C/[C@@H](C)[C@H]1CC[C@H]2[C@@H]3CCC4=CC(=O)C=C[C@]4(C)[C@H]3CC[C@]12C	inactive	inactive	inactive	inactive	
CC(C)[C@H](C)/C=C/[C@@H](C)[C@H]1CC[C@H]2[C@@H]3CCc4cc(O)ccc4[C@H]3CC[C@]12C	inactive	inactive	inactive	inactive	
C=C(CC[C@@H](C)[C@H]1CC[C@H]2[C@@H]3CCc4cc(O)ccc4[C@H]3CC[C@]12C)C(C)C	inactive	inactive	inactive	inactive	
CC(C)[C@@H](C)/C=C/[C@@H](C)[C@H]1CC[C@H]2[C@@H]3CCc4cc(O)ccc4[C@H]3CC[C@]12C	inactive	inactive	inactive	inactive	
C=C(CC[C@@H](C)[C@H]1CC[C@H]2[C@@H]3CCC4=CC(=O)C=C[C@]4(C)[C@H]3CC[C@]12C)C(C)C	inactive	inactive	inactive	inactive	
CC(C)/C=C/[C@@H](C)[C@H]1CC[C@H]2[C@@H]3CCc4cc(O)ccc4[C@H]3CC[C@]12C	inactive	inactive	inactive	inactive	
CC(C)C/C=C/[C@@H](C)[C@H]1CC[C@H]2[C@@H]3CCC4=CC(=O)C=C[C@]4(C)[C@H]3CC[C@]12C	inactive	inactive	inactive	inactive	
CC(C)C/C=C/[C@@H](C)[C@H]1CC[C@H]2[C@@H]3CCc4cc(O)ccc4[C@H]3CC[C@]12C	inactive	inactive	inactive	inactive	
